Measurements: ChEMBL document CHEMBL4425108, “A Selective and Slowly Reversible Inhibitor of l-Type Amino Acid Transporter 1 (LAT1) Potentiates Antiproliferative Drug Efficacy in Cancer Cells” (J Med Chem, 2016)
Converted amounts (≈) assume the structure as drawn. The source made the active and inactive calls. The rule behind the calls is not given here.

How the values were obtained:
[1] = biological target: Large neutral amino acids transporter small subunit 1 (Mus musculus, UniProt Q9Z127); assay: Ratio of Kin for L-leucine to Kin for test compound for LAT1-mediated drug uptake in mouse brain; type: ADME, tissue-based; conditions: in vivo
Chain of Large neutral amino acids transporter small subunit 1 (Mus musculus, UniProt Q9Z127) (Q9Z127 whole entry, the tested form may be a part): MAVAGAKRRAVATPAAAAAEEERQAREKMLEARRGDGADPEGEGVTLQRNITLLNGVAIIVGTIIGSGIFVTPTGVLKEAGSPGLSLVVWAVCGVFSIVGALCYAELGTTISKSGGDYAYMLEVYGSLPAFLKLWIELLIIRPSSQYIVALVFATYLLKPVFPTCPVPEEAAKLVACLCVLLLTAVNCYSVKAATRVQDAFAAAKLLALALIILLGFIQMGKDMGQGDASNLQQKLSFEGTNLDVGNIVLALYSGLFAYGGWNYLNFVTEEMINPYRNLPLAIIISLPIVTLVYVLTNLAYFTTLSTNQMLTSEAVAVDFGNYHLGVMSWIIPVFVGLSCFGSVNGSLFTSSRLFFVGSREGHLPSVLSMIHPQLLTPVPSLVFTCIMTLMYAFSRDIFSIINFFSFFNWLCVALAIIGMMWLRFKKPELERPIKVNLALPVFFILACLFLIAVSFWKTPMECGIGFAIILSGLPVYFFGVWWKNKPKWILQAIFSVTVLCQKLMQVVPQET
How it was run: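 In situ brain perfusion in anaesthetised adult male mice (ketamine/xylazine i.p.) via right common carotid at 2.5 mL/min, 37 °C. Perfusate was 0.157 µM [14C]-L-leucine for 30 s or 100 µM test compound for 60 s, then 2 s drug-free buffer at 4 °C. Kin = Qtot/(Cpf × T). Mean ± SD, n=3-4.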

[2] = fCmax in mouse plasma at 23 umol/kg, ip administered as bolus by LC-MS analysis; type: ADME, organism-based; conditions: in vivo
How it was run: (§1)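 Male mice (25 ± 5 g) dosed i.p. as a bolus at 23 µmol/kg in DMSO/hydroxypropyl-β-cyclodextrin/saline vehicle, sampled at time points 10–480 min; plasma and tissue homogenates (1:3 water) analysed by LC-MS. […] Mean ± SEM.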

[3] = Terminal half life in mouse plasma at 23 umol/kg, ip administered as bolus by LC-MS analysis; type: ADME, organism-based; conditions: read-out: beta t1/2
How it was run: (§2)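 Adult male mice (25 ± 5 g) given a single i.p. bolus of 23 µmol/kg, dosing solution 1.36 mM in 10% (v/v) DMSO, 20% (w/v) hydroxypropyl-β-cyclodextrin, 0.9% NaCl in water. Decapitation at time points 10–480 min; plasma, brain, liver, prostate, kidney, heart collected. Acetonitrile precipitation with repaglinide internal standard, LC-MS (ESI positive). tmax and t½β taken from concentration-time data; mean ± SEM, n=3.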

[4] = Cmax in mouse plasma at 23 umol/kg, ip administered as bolus by LC-MS analysis; type: ADME, organism-based; design: dose 23 umol/kg, route intraperitoneal
How it was run: (§3)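 Male adult mice (25 ± 5 g) given a single i.p. bolus at 23 µmol/kg. The dosing solution was 1.36 mM in 10% (v/v) DMSO, 20% (w/v) hydroxypropyl-β-cyclodextrin and 0.9% NaCl. Animals were decapitated at seven time points from 10 to 480 min. Plasma and tissues were acetonitrile-precipitated with repaglinide internal standard and analysed by LC-MS. Parameters were derived from concentration–time data, mean ± SEM (n=3).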

[5] = Metabolic stability in human plasma at 37 degreeC in presence of NADPH regenerating system measured after 2 hrs by HPLC analysis; type: ADME, cell-free
[6] = biological target: T1, Large neutral amino acids transporter small subunit 1 (Homo sapiens, UniProt Q01650); assay: Competitive binding to LAT1 in human MCF7 cells at 100 uM after 30 mins in presence of OATP 1B1/1B3 inhibitor rifampicin by HPLC analysis; type: cell-based
T1 sequence (Q01650 whole entry): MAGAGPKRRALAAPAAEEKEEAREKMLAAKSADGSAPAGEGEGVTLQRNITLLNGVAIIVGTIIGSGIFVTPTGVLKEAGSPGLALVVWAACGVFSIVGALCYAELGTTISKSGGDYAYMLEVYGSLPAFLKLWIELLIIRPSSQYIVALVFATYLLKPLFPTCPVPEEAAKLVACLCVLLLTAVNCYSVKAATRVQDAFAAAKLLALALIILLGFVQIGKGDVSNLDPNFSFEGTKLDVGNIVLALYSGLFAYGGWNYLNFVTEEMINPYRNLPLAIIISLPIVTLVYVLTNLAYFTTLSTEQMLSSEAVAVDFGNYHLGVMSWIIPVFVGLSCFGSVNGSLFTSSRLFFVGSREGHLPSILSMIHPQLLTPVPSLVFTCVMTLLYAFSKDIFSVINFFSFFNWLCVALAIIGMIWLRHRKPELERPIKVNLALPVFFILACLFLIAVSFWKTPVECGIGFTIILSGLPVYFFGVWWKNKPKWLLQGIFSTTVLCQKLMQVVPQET
How it was run: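 MCF-7 cells incubated 30 min at 37 °C in HBSS (pH 7.4) holding 100 µM test compound plus 500 µM competitor. Cells washed three times with ice-cold HBSS and lysed in 0.1 M NaOH. Cell-associated compound measured by HPLC against a lysate-spiked standard curve and normalised to protein. Mean ± SD, n=3.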

[7] = Unbound AUC (0 to 480 mins) in mouse heart at 23 umol/kg, ip administered as bolus by LC-MS analysis; type: ADME, organism-based; conditions: in vivo; how it was run: as §1
[8] = Aqueous solubility of the compound measured after 4 hrs by HPLC method; type: physicochemical
[9] = Unbound AUC (0 to 480 mins) in mouse brain at 23 umol/kg, ip administered as bolus by LC-MS analysis; type: ADME, organism-based; conditions: in vivo; how it was run: as §1
Mus musculus [10] = assay: Binding affinity to LAT1 in mouse brain assessed as inhibition of [14C]-L-leucine uptake at 23 umol/kg, ip measured 10 mins post perfusion with [14C]-L-leucine; type: functional
How it was run: (§4)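 Mice under ketamine/xylazine anaesthesia had the right common carotid artery cannulated. Brains were perfused at 37 °C, 2.5 mL/min, for 30 s with 0.157 µM [14C]-L-leucine, then 2 s with analyte-free buffer at 4 °C. Perfusion took place 10 or 180 min after 23 µmol/kg i.p. dosing.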

[11] = biological target: T1, Large neutral amino acids transporter small subunit 1; assay: Competitive inhibition of [14C]-L-leucine uptake at LAT1 in human MCF7 cells at 100 uM preincubated for 10 mins followed by addition of substrate measured during 5 mins by liquid scintillation counting; type: cell-based
How it was run: (§5)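 MCF-7 cells seeded 1 × 10^5/well, used one day later. Washed and pre-incubated 10 min at 37 °C in choline-chloride HBSS (Na+-free, 25 mM HEPES, pH 7.4), then 5 min at 37 °C with 0.157 µM [14C]-L-leucine plus 1-1000 µM inhibitor (DMSO blank). Ice-cold washes, NaOH lysis, scintillation counting. IC50 by nonlinear regression over 8 concentrations. Mean ± SD, n=3.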

[12] = Fraction unbound in mouse heart at 23 umol/kg, ip administered as bolus by LC-MS analysis; type: ADME, organism-based
How it was run: (§6)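 Unbound fraction was measured by equilibrium dialysis at 100 µM in mouse plasma and in brain, liver, kidney, heart and prostate homogenates.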

[13] = biological target: T1, Large neutral amino acids transporter small subunit 1; assay: Competitive inhibition of [14C]-L-leucine uptake at LAT1 in human MCF7 cells at 25 uM preincubated for 10 mins followed by addition of substrate measured during 5 mins by liquid scintillation counting; type: cell-based; how it was run: as §5
Mus musculus [14] = assay: Binding affinity to LAT1 in mouse brain assessed as inhibition of [14C]-L-leucine uptake at 23 umol/kg, ip measured 180 mins post perfusion with [14C]-L-leucine; type: functional; conditions: 3 h; how it was run: as §4
[15] = Unbound AUC (0 to 480 mins) in mouse plasma at 23 umol/kg, ip administered as bolus by LC-MS analysis; type: ADME, organism-based; conditions: in vivo; how it was run: as §1
MCF7 = assay: Antiproliferative activity against human MCF7 cells assessed as reduction in cell viability at 25 measured after 72 hrs by resazurin dye-based fluorimetric analysis; type: functional
How it was run: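 MCF-7 cells were seeded at 2 × 10^4 cells/well on collagen-coated plates and treated one day later. Agents were given alone or combined (25 or 100 µM with 100 µM partner drug) in growth medium for 3 days. Viability was read daily by resazurin fluorescence (ex 560/em 590 nm) and expressed relative to untreated controls.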

[16] = AUC (0 to 480 min) in mouse prostate at 23 umol/kg, ip administered as bolus by LC-MS analysis; type: ADME, organism-based, Prostate gland; design: dose 23 umol/kg, time < 8 hr, route intraperitoneal; conditions: in vivo, 8 h; how it was run: as §3
[17] = biological target: T1, Large neutral amino acids transporter small subunit 1; assay: Inhibition of LAT1 in human MCF7 cells assessed as potentiation of bestatin-induced antiproliferative activity by measuring reduction in cell viability at 25 uM measured after 24 hrs by resazurin dye-based fluorimetric analysis
How it was run: (§7)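 MCF-7 cells seeded 2 × 10^4/well on collagen-coated plates, treated one day later in growth medium with inhibitor (25 or 100 µM) plus bestatin or cisplatin (100 µM) for up to 3 days. Viability read daily by resazurin fluorescence (ex 560/em 590 nm). Viability is treated relative to untreated control. Mean ± SD, n=3.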

[18] = Fraction unbound in mouse prostate at 23 umol/kg, ip administered as bolus by LC-MS analysis; type: ADME, organism-based, Prostate gland; how it was run: as §6
[19] = biological target: T1, Large neutral amino acids transporter small subunit 1; assay: Inhibition of LAT1 in human MCF7 cells assessed as potentiation of cisplatin-induced antiproliferative activity by measuring reduction in cell viability at 25 uM measured after 72 hrs by resazurin dye-based fluorimetric analysis; how it was run: as §7
[20] = Cmax in mouse liver at 23 umol/kg, ip administered as bolus by LC-MS analysis; type: ADME, organism-based; design: dose 23 umol/kg, route intraperitoneal; conditions: in vivo; how it was run: as §3
[21] = Tmax in mouse kidney at 23 umol/kg, ip administered as bolus by LC-MS analysis; type: ADME, organism-based; how it was run: as §2
[22] = Terminal half life in mouse kidney at 23 umol/kg, ip administered as bolus by LC-MS analysis; type: ADME, organism-based; conditions: read-out: beta t1/2; how it was run: as §3

## CNC(=O)COc1ccc(-c2c(C#N)c(NC(=O)c3cccc(C[C@H](N)C(=O)O)c3)n3c(nc4ccccc43)c2C#N)cc1
[1]
  Ratio: 156
[2]
  fCmax: 0.19 nmol/mL
[3]
  half-life: 44.9 min
[4]
  Cmax: 19.5 µM
[5]
  Stability: Stable
[6]
  Activity: Active
[7]
  fAUC: 4 nmol/g/min
[8]
  solubility at 4 h: 1160 µg/mL (≈ 1970 µM)
[9]
  fAUC: 0.1 nmol/g/min
Mus musculus [10]
  inhibition in vivo at 23 µmol/kg: 27%
[11]
  inhibition: 77.8%
[12]
  fraction unbound: 0.0162
[13]
  inhibition: 55.1%
Mus musculus [14]
  inhibition in vivo at 23 µmol/kg: 14%
[15]
  fAUC: 7.8 nmol/min/mL
MCF7
  Activity: 34.8%
[16]
  AUC: 1275 nmol/g/min
[17]
  Activity: 24.7%
[18]
  fraction unbound: 0.0144
[19]
  Activity: 49.7%
[20]
  Cmax: 38.7 nmol/g
[21]
  Tmax: 10 min
[22]
  half-life: 41.8 min
